Experimental findings from ChEMBL document CHEMBL1152541, “Staurosporine tethered peptide ligands that target cAMP-dependent protein kinase (PKA): optimization and selectivity profiling” (Bioorg Med Chem, 2009) are described below.

Experiment [1] deals with Tyrosine-protein kinase BTK (Homo sapiens) (UniProt Q06187). Briefly: Binding affinity to human BTK at 500 nM by cell-based competition binding assay relative to control in presence of DTT. An outline of the steps:
(§1)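 Kinase binding profiling ran on a commercial (Ambit) competitive binding screen against a panel of 90 kinases. The screen used reducing conditions with 7.5 mM DTT. To withstand the DTT, the bivalent ligand was tested as its amide isostere, with the disulfide replaced. A staurosporine derivative carrying a 3 β-alanine linker was run as the reference compound.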

Experiment [2] deals with Cyclin-dependent kinase 7 (Homo sapiens) (UniProt P50613). Briefly: Binding affinity to human CDK7 at 500 nM by cell-based competition binding assay relative to control in presence of DTT. An outline of the steps:
(§2)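 Commercial (Ambit) competitive kinase-binding panel of 90 kinases measured the binding profile. Run under reducing conditions of 7.5 mM DTT. Binding is expressed relative to control.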

The target of experiment [3] is Fibroblast growth factor receptor 3 (Homo sapiens) (UniProt P22607). Briefly: Binding affinity to human FGFR3 at 500 nM by cell-based competition binding assay relative to control in presence of DTT. An outline of the steps: as §2
For experiment [4], the target named is T1, Serine/threonine-protein kinase STK11 (Homo sapiens) (UniProt Q15831).
T1 sequence (whole entry): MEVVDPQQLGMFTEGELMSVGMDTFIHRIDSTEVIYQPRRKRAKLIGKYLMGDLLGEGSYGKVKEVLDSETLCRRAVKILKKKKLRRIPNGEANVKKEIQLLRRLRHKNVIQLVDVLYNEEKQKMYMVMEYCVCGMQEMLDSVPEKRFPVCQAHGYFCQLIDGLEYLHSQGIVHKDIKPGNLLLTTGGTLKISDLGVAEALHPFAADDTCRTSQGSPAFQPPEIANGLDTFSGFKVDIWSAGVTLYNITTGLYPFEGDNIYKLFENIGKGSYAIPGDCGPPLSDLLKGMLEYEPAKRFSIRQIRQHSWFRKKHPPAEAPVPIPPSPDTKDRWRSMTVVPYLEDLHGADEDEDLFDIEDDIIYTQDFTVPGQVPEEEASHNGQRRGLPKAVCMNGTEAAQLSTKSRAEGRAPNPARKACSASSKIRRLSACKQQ
Briefly: Binding affinity to human LKB1 at 500 nM by cell-based competition binding assay relative to control in presence of DTT. An outline of the steps:
(§3)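 Competition binding screen (Ambit) across a panel of 90 kinases, scoring test ligand displacement of each kinase's binding relative to control. The screen ran under reducing conditions with 7.5 mM DTT.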

Experiment [5] has as its target Platelet-derived growth factor receptor alpha (Homo sapiens) (UniProt P16234). As to the kind of experiment: Binding affinity to human PDGFRalpha at 500 nM by cell-based competition binding assay relative to control in presence of DTT.
Experiment [6] concerns the target Fibroblast growth factor receptor 2 (Homo sapiens) (UniProt P21802). Briefly: Binding affinity to human FGFR2 at 200 nM by cell-based competition binding assay relative to control in presence of DTT. A digest of the protocol:
as §2

In experiment [7] the target is Insulin-like growth factor 1 receptor (Homo sapiens) (UniProt P08069). As to the kind of experiment: Binding affinity to human IGF1R at 200 nM by cell-based competition binding assay relative to control in presence of DTT. A digest of the protocol:
as §3

The target in experiment [8] is Insulin receptor (Homo sapiens) (UniProt P06213). Briefly: Binding affinity to human INSR at 200 nM by cell-based competition binding assay relative to control in presence of DTT. A digest of the protocol: as §3
The test system of experiment [9] is Mast/stem cell growth factor receptor Kit (Homo sapiens), P10721 [D816V]. As to the kind of experiment: Binding affinity to human KIT D816V mutant at 200 nM by cell-based competition binding assay relative to control in presence of DTT. A digest of the protocol: as §3
The target of experiment [10] is Mitogen-activated protein kinase kinase kinase 9 (Homo sapiens) (UniProt P80192). As to the kind of experiment: Binding affinity to human MLK1 at 200 nM by cell-based competition binding assay relative to control in presence of DTT.
The target in experiment [11] is Ribosomal protein S6 kinase alpha-3 (Homo sapiens) (UniProt P51812). Briefly: Binding affinity to human RPS6KA3 kinase domain 1 at 200 nM by cell-based competition binding assay relative to control in presence of DTT.
Experiment [12] addresses Cyclin-dependent kinase 19 (Homo sapiens) (UniProt Q9BWU1). As to the kind of experiment: Binding affinity to human CDK11 at 50 nM by cell-based competition binding assay relative to control in presence of DTT. A digest of the protocol: as §1
Experiment [13] concerns the target T2, Serine/threonine-protein kinase Chk1 (Homo sapiens) (UniProt O14757).
T2 sequence (whole entry): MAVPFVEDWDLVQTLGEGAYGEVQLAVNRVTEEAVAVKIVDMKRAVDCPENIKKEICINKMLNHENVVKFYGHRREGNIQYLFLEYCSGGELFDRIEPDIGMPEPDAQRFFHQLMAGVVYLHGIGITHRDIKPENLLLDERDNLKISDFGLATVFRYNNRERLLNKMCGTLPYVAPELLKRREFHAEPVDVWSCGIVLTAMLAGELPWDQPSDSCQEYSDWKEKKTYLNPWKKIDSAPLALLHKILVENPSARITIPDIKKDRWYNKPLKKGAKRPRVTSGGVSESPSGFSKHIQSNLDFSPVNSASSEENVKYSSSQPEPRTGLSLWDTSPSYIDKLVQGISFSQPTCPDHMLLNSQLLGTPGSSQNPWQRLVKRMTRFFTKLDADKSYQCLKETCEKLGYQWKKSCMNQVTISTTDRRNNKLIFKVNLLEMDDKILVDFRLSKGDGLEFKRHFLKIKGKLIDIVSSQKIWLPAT
Briefly: Binding affinity to human CHEK1 at 50 nM by cell-based competition binding assay relative to control in presence of DTT. An outline of the steps: as §2

In experiment [14] the test system is Epidermal growth factor receptor (Homo sapiens), P00533 [L858R]. Briefly: Binding affinity to human EGFR L858R mutant at 50 nM by cell-based competition binding assay relative to control in presence of DTT. A digest of the protocol:
as §2

In experiment [15] the test system is Mast/stem cell growth factor receptor Kit (Homo sapiens), P10721 [V559D,T670I]. Briefly: Binding affinity to human KIT V559D,T670I mutant at 50 nM by cell-based competition binding assay relative to control in presence of DTT. An outline of the steps: as §3
Experiment [16] addresses MAP/microtubule affinity-regulating kinase 3 (Homo sapiens) (UniProt P27448). Briefly: Binding affinity to human MARK3 at 50 nM by cell-based competition binding assay relative to control in presence of DTT. A digest of the protocol:
as §3

In experiment [17] the target is Phosphatidylinositol 4-phosphate 3-kinase C2 domain-containing subunit beta (Homo sapiens) (UniProt O00750). Briefly: Binding affinity to human PIK3C2beta at 50 nM by cell-based competition binding assay relative to control in presence of DTT.
The target of experiment [18] is Serine/threonine-protein kinase pim-2 (Homo sapiens) (UniProt Q9P1W9). As to the kind of experiment: Binding affinity to human PIM2 at 50 nM by cell-based competition binding assay relative to control in presence of DTT.
Experiment [19] deals with Mitogen-activated protein kinase 3 (Homo sapiens) (UniProt P27361). As to the kind of experiment: Binding affinity to human ERK1 at 50 nM by cell-based competition binding assay relative to control in presence of DTT. An outline of the steps: as §2
Experiment [20] concerns the target Fibroblast growth factor receptor 3 (Homo sapiens) (UniProt P22607). As to the kind of experiment: Binding affinity to human FGFR3 at 50 nM by cell-based competition binding assay relative to control in presence of DTT. A digest of the protocol: as §2

*1 amine or outer side, *2 acyl side, *3 side chain or, on linkers, in order; H or OH if unused. Where a SMILES comes first, the peptide text is derived from it. Bridges are numbered along the chain shown (N, C = ends). [ ]: non-standard residue; d: D form. The star is where a group is joined. Staurosporine = CO[C@@H]1[C@H](N(C)*)C[C@H]2O[C@]1(C)n1c3ccccc3c3c4c(c5c6ccccc6n2c5c31)C(=O)NC4; Suc = O=C(CCC(=O)[*:2])[*:1]; Dap = NC[C@H](N)C(=O)O; βAla = NCCC(=O)O

Chain of Fibroblast growth factor receptor 3 (Homo sapiens) (P22607 23-806 limits assumed): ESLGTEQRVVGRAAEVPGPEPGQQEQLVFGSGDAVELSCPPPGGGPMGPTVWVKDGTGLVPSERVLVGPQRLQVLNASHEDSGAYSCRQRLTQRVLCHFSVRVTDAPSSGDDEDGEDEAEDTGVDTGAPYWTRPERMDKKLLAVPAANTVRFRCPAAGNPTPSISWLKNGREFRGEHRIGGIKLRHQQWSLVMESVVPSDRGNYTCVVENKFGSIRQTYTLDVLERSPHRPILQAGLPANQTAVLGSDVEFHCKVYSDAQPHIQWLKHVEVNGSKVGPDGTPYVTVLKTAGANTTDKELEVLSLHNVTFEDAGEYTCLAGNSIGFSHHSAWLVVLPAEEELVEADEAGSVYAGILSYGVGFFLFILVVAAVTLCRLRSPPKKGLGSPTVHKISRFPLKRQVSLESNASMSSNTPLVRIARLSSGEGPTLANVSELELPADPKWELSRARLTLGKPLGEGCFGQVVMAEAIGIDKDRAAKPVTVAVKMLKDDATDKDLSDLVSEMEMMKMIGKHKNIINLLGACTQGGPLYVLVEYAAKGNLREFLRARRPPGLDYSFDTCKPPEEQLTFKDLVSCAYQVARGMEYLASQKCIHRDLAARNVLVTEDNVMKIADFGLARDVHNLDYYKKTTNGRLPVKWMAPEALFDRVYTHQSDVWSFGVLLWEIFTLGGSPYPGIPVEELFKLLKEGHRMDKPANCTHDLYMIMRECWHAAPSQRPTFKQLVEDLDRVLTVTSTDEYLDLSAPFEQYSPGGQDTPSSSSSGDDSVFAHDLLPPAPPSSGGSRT
Chain of Mast/stem cell growth factor receptor Kit (Homo sapiens), P10721 [D816V] (P10721 whole entry D816V): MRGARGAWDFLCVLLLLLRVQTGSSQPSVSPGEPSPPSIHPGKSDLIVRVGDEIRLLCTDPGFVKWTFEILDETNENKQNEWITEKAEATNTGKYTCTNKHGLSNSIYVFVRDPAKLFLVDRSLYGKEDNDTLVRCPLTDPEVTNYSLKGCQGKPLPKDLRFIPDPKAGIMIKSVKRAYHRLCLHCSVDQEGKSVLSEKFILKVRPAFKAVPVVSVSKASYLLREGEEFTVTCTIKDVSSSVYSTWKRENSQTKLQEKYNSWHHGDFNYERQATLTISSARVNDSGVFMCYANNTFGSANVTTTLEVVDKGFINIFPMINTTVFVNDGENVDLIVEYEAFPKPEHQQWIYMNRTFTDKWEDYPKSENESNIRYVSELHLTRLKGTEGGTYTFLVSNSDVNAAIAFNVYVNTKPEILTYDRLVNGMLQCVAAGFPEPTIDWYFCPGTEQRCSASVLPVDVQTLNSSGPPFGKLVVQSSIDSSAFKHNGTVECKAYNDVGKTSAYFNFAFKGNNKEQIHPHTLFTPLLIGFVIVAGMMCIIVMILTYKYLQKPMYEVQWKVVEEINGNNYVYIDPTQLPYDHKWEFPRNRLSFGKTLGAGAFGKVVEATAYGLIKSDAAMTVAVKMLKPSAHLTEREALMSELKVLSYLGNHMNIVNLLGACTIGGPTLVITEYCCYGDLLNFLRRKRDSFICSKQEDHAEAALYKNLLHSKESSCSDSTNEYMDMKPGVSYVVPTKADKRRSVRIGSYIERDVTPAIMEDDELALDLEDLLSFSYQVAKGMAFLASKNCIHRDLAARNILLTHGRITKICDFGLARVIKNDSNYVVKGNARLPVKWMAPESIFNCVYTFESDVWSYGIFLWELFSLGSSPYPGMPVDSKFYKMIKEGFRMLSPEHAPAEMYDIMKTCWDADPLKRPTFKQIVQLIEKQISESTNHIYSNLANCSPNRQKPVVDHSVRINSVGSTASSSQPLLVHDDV
Chain of Mitogen-activated protein kinase 3 (Homo sapiens) (P27361 whole entry): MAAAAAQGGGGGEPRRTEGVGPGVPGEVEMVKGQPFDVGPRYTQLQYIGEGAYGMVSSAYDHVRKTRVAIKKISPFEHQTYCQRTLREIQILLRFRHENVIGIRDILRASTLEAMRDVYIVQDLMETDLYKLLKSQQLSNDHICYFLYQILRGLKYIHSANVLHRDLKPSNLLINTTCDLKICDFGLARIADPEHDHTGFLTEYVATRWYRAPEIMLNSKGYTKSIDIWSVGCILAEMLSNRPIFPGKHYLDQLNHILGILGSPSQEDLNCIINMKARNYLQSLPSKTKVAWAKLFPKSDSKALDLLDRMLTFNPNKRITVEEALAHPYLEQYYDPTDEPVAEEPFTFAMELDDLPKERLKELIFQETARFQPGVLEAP
Chain of Mitogen-activated protein kinase kinase kinase 9 (Homo sapiens) (P80192 whole entry, looked up, the tested form may be a part): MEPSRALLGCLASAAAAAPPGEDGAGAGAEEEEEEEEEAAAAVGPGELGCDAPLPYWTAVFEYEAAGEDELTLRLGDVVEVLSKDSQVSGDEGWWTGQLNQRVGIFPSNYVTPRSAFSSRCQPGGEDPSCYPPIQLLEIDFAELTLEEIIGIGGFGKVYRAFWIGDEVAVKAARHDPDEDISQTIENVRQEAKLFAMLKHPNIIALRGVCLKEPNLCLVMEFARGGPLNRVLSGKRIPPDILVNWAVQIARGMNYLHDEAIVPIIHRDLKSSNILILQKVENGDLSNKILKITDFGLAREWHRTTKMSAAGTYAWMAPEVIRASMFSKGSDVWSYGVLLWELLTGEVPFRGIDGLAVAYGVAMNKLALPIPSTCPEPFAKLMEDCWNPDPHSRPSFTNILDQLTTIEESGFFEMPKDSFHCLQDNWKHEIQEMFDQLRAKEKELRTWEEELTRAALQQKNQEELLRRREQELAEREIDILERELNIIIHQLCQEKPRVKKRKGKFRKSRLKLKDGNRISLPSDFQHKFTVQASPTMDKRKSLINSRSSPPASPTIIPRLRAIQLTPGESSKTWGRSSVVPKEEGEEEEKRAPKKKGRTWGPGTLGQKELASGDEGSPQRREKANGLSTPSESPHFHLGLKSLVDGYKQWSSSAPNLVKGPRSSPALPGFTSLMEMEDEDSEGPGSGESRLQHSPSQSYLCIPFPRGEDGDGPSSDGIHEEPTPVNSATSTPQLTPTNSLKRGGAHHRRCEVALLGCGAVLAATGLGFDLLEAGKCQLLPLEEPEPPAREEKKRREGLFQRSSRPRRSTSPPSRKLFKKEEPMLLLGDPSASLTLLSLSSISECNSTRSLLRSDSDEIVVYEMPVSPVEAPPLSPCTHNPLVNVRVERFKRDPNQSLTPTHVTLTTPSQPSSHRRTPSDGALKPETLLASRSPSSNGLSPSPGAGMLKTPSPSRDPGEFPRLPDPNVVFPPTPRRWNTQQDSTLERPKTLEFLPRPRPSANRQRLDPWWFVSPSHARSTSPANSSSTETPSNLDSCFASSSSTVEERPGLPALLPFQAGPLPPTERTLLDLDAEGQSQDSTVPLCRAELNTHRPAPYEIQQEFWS
Chain of Ribosomal protein S6 kinase alpha-3 (Homo sapiens) (P51812 whole entry, the tested form may be a part): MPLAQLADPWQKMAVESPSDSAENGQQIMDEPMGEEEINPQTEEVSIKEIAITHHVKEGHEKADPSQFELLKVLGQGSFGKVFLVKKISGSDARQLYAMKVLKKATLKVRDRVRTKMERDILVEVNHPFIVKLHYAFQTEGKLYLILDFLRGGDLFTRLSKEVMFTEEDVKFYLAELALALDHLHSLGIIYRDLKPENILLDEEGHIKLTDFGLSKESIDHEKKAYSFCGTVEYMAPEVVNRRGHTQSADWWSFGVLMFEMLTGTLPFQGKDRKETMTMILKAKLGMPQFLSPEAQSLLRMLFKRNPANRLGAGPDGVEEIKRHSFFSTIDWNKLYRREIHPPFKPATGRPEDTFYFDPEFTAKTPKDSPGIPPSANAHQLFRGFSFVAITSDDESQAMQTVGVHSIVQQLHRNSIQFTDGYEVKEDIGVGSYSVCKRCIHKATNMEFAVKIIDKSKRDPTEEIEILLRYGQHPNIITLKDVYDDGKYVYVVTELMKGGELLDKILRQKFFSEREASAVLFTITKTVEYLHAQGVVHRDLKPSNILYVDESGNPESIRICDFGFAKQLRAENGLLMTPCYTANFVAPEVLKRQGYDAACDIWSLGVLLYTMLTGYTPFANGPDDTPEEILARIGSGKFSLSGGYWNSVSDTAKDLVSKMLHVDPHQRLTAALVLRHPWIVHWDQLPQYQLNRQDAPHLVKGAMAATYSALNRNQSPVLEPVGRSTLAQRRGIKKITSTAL
Chain of Serine/threonine-protein kinase pim-2 (Homo sapiens) (Q9P1W9 whole entry, looked up): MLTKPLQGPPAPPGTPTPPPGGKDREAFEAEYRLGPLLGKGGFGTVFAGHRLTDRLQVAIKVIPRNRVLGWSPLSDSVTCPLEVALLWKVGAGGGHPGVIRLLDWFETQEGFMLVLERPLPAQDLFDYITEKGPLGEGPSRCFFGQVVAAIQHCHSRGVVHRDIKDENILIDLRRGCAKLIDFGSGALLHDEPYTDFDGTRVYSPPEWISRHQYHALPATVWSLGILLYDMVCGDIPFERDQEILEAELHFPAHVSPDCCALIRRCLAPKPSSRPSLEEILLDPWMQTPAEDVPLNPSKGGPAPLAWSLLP
Chain of MAP/microtubule affinity-regulating kinase 3 (Homo sapiens) (P27448 whole entry, looked up): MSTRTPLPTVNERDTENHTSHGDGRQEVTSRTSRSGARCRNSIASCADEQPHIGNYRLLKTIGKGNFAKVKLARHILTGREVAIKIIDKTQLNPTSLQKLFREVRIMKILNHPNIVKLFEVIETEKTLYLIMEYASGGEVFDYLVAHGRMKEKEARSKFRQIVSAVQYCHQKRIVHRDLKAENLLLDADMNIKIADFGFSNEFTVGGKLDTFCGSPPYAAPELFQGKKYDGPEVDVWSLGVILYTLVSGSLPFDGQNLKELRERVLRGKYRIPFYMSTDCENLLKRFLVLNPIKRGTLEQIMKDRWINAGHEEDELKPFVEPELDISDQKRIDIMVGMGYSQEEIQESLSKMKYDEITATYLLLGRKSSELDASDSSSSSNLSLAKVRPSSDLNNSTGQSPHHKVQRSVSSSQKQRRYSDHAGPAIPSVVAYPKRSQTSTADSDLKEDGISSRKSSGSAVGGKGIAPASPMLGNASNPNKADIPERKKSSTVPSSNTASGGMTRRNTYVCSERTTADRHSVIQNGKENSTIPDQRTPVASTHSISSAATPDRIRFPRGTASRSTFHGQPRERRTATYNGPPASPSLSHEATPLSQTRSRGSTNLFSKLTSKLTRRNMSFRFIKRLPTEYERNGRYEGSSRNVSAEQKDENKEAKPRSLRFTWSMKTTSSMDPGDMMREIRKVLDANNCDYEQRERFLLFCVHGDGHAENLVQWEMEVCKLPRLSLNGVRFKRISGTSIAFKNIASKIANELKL

In the case of `CO[C@@H]1[C@H](N(C)C(=O)CCC(=O)NCCC(=O)NCCC(=O)NCCC(N)=O)C[C@H]2O[C@]1(C)n1c3ccccc3c3c4c(c5c6ccccc6n2c5c31)C(=O)NC4`, the Activity turned out to be 31% in [1]; 100% in [2]; 43% in experiment [3]; 41% in experiment [4]; 7% in [5].
`CO[C@@H]1[C@H](N(C)C(=O)CCC(=O)NCCC(=O)NCCC(=O)NCCC(=O)NCCC(=O)NCCC(=O)NCCC(=O)NCCC(=O)N[C@H]2CSSC[C@@H](C(=O)NCC(N)=O)NC(=O)CNC(=O)[C@H](Cc3ccccc3)NC(=O)[C@H](C(C)C)NC(=O)[C@H](CCCNC(=N)N)NC(=O)[C@H](Cc3ccccc3)NC(=O)[C@H](C(C)C)NC2=O)C[C@H]2O[C@]1(C)n1c3ccccc3c3c4c(c5c6ccccc6n2c5c31)C(=O)NC4` ({Staurosporine-Suc-βAla-βAla-βAla-βAla-βAla-βAla-βAla}-CVFRVFGCG-NH2; disulfide 1-8): the Activity in experiment [6] came out at 66%; in [7], 100%; in experiment [8], 100%; in experiment [9] it was 0.65%; in [10], 0.65%; in [11], 100%.
Consider `CO[C@@H]1[C@H](N(C)C(=O)CCC(=O)NCCC(=O)NCCC(=O)NCCC(=O)NCCC(=O)NCCC(=O)NCCC(=O)NCCC(=O)N[C@H]2CNC(=O)C[C@@H](C(N)=O)NC(=O)CNC(=O)[C@H](Cc3ccccc3)NC(=O)[C@H](C(C)C)NC(=O)[C@H](CCCNC(=N)N)NC(=O)[C@H](Cc3ccccc3)NC(=O)[C@H](C(C)C)NC2=O)C[C@H]2O[C@]1(C)n1c3ccccc3c3c4c(c5c6ccccc6n2c5c31)C(=O)NC4` ({Staurosporine-Suc-βAla-βAla-βAla-βAla-βAla-βAla-βAla}-[Dap]VFRVFGD-NH2; lactam 1-8), for which the Activity in experiment [12] was 100%; in [13], 91%; in experiment [14], 100%; in experiment [15], 59%; in experiment [16], 61%; in experiment [17] it was 100%. In addition, the Activity in experiment [18], in experiment [19] and in [20] was 100% in each case.
